Laboratory results as given in PMC5116011 (The Journal of antibiotics, 2016).
Converted amounts (≈) assume the structure as drawn. Read-outs that look alike come from different tables or passages of the source.

Legend:
P. mirabilis ATCC 25933 = experiment: MIC, microbroth dilution in Mueller-Hinton broth; type: cell-based; settings: Proteus mirabilis, ATCC25933, read-out: MIC PM
S. pyogenes ATCC700294 = experiment: MIC, microbroth dilution in Mueller-Hinton broth; type: cell-based; settings: Streptococcus pyogenes, ATCC700294, read-out: MIC SPy
In short: (§1)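 CLSI broth microdilution in cation-adjusted Mueller-Hinton broth. Inocula were grown from MH agar colonies in MH broth, with a final inoculum of 10^5 CFU/ml. Test compound final range was 200–0.2 µg/ml, incubated 37°C for 18–20 h. MIC was the lowest concentration preventing visible growth. Runs were at least duplicate, and the mean MIC was reported.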

E. coli BW25113 = experiment: MIC, microbroth dilution in Mueller-Hinton broth; type: cell-based, Escherichia coli; settings: for MIC EC MH+BP/CCCP / MIC EC +: E. coli BW25113; for MIC EC MH+BP/CCCP: MH broth with 30 µg/ml 2,2′-bipyridyl and 50 µg/ml CCCP; for MIC EC +: with clavulanic acid (6µg/ml); for MIC: Escherichia coli, BW25113, read-out: MIC EC, E. coli BW25113, Mueller-Hinton broth (Table 2)
P. aeruginosa PA01 = experiment: MIC, microbroth dilution in Mueller-Hinton broth; type: cell-based, Pseudomonas aeruginosa; settings: for MIC PA MH+BP/CCCP / MIC PA +: P. aeruginosa PA01; for MIC PA MH+BP/CCCP: MH broth with 30 µg/ml 2,2′-bipyridyl and 50 µg/ml CCCP; for MIC PA +: with clavulanic acid (6µg/ml); for MIC: Pseudomonas aeruginosa
[1] = system: E. coli BW25113 ΔtolC derivative JW5503-1; experiment: MIC, microbroth dilution in Mueller-Hinton broth; type: cell-based, Escherichia coli; settings: for MIC: Escherichia coli
P. vulgaris ATCC 33420 = experiment: MIC, microbroth dilution in Mueller-Hinton broth; type: cell-based; settings: Proteus vulgaris, ATCC33420, read-out: MIC PV
B. subtilis ATCC23857 = experiment: MIC, microbroth dilution in Mueller-Hinton broth; type: cell-based; settings: Bacillus subtilis, ATCC23857, read-out: MIC BS
In short: as §1

S. pneumoniae R6 = experiment: MIC, microbroth dilution in Mueller-Hinton broth; type: cell-based; settings: Streptococcus pneumoniae, R6, read-out: MIC SP
In short: as §1

S. aureus NRS 70 (MRSA) = experiment: MIC, microbroth dilution in Mueller-Hinton broth; type: cell-based; settings: Staphylococcus aureus, MRSA|NRS70, read-out: MIC MRSA
In short: as §1

[2] = system: E. coli BW25113 ΔampC derivative JW4111-2; type: cell-based, Escherichia coli; settings: for MIC: Escherichia coli, BW25113, read-out: MIC ECΔampC −
B. anthracis sterne = experiment: microbe, parasite or virus in culture; type: cell-based; settings: Bacillus anthracis, read-out: MIC BA
E. faecalis ATCC33186 = experiment: MIC, microbroth dilution in Mueller-Hinton broth; type: cell-based; settings: Enterococcus faecalis, ATCC33186, read-out: MIC EF
In short: as §1

[3] = system: S. aureus -ATCC29213 (MSSA); experiment: MIC, microbroth dilution in Mueller-Hinton broth; type: cell-based; settings: Staphylococcus aureus, read-out: MIC MSSA
In short: as §1

[4] = E. coli BW25113 ΔtolC JW5503-1, MH broth containing 50 µg/ml CCCP
[5] = BW25113, read-out: MIC ECΔtolC MH
[6] = BW25113, read-out: MIC ECΔtolC MH+BP

| SMILES | MIC (P. mirabilis ATCC 25933) [µg/mL] | MIC (S. pyogenes ATCC700294) [µg/mL] | MIC EC MH+BP/CCCP (E. coli BW25113) [µg/mL] | MIC EC + (E. coli BW25113) [µg/mL] | MIC (E. coli BW25113) [µg/mL] | MIC PA MH+BP/CCCP (P. aeruginosa PA01) [µg/mL] | MIC (P. aeruginosa PA01; PA01, read-out: MIC PA) [µg/mL] | MIC (P. aeruginosa PA01; PA01, read-out: MIC PA MH) [µg/mL] | MIC (P. aeruginosa PA01; PA01, read-out: MIC PA MH+BP) [µg/mL] | MIC (P. aeruginosa PA01; PA01, read-out: MIC PA MH+CCCP) [µg/mL] | MIC ([1]; BW25113, read-out: MIC ECΔtolC) [µg/mL] | MIC [1, 5] [µg/mL] | MIC [1, 6] [µg/mL] | MIC (P. vulgaris ATCC 33420) [µg/mL] | MIC (B. subtilis ATCC23857) [µg/mL] | MIC (S. pneumoniae R6) [µg/mL] | MIC (S. aureus NRS 70 (MRSA)) [µg/mL] | MIC (B. anthracis sterne) [µg/mL] | MIC (E. faecalis ATCC33186) [µg/mL] | MIC [3] [µg/mL] | other results |
| --- | --- | --- | --- | --- | --- | --- | --- | --- | --- | --- | --- | --- | --- | --- | --- | --- | --- | --- | --- | --- | --- |
| CC(C)CC1NC(=O)C(C(=O)NC(C(=O)NC2C(=O)N3C2SC(C)(C)C3C(=O)O)c2ccccc2)=C1O (centres unmarked) [Compound 1903] | 12.5 (≈ 23.6 µM) | 0.39 (≈ 0.735 µM) | 12.5 (≈ 23.6 µM) | 12.5 | 50 (≈ 94.2 µM) | 1.56 (≈ 2.94 µM) | 12.5 (≈ 23.6 µM) | 12.5 (≈ 23.6 µM) | 12.5 (≈ 23.6 µM) | 3.13 (≈ 5.9 µM) | 6.25 (≈ 11.8 µM) | 6.2 (≈ 11.7 µM) | 1.56 (≈ 2.94 µM) | 25 (≈ 47.1 µM) | 1.56 (≈ 2.94 µM) | 0.39 (≈ 0.735 µM) | 25 (≈ 47.1 µM) | 3.13 (≈ 5.9 µM) | 25 (≈ 47.1 µM) | 0.78 (≈ 1.47 µM) | MIC PA + (P. aeruginosa PA01): 6.25 µg/mL; MIC (P. aeruginosa PA01; PA01, read-out: MIC PA −): 12.5 µg/mL (≈ 23.6 µM); MIC ECΔtolC MH+CCCP [1, 4]: 1.56 µg/mL (≈ 2.94 µM); MIC [2]: 6.25 µg/mL (≈ 11.8 µM); MIC ECΔampC + [2]: 1.56 µg/mL |
| CC(C)(C)Oc1ccc(CC2NC(=O)C(C(=O)NC(C(=O)NC3C(=O)N4C3SC(C)(C)C4C(=O)O)c3ccccc3)=C2O)cc1 (centres unmarked) [Compound 1905] | 25 (≈ 39.3 µM) | 0.78 (≈ 1.23 µM) | 6.25 (≈ 9.82 µM) | 12.5 | 25 (≈ 39.3 µM) | 0.78 (≈ 1.23 µM) | 25 (≈ 39.3 µM) | 25 (≈ 39.3 µM) | 6.25 (≈ 9.82 µM) | 3.13 (≈ 4.92 µM) | 6.25 (≈ 9.82 µM) | 6.25 (≈ 9.82 µM) | 1.56 (≈ 2.45 µM) | 50 (≈ 78.5 µM) | 3.13 (≈ 4.92 µM) | < 0.2 | 50 (≈ 78.5 µM) | 3.13 (≈ 4.92 µM) | 50 (≈ 78.5 µM) | 0.78 (≈ 1.23 µM) | MIC PA + (P. aeruginosa PA01): 12.5 µg/mL; MIC (P. aeruginosa PA01; PA01, read-out: MIC PA −): 25 µg/mL (≈ 39.3 µM); MIC ECΔtolC MH+BP/CCCP ([1]; {}): 0.78 µg/mL (≈ 1.23 µM); MIC ECΔtolC MH+CCCP ([1]; {}): 1.56 µg/mL (≈ 2.45 µM); MIC ECΔampC + [2]: 12.5 µg/mL |
| CC(C)(C)OCC1NC(=O)C(C(=O)NC(C(=O)NC2C(=O)N3C2SC(C)(C)C3C(=O)O)c2ccccc2)=C1O (centres unmarked) [Compound 1940] | 6.25 (≈ 11.1 µM) | 0.78 (≈ 1.39 µM) | 12.5 (≈ 22.3 µM) | 12.5 | 50 (≈ 89.2 µM) | 6.25 (≈ 11.1 µM) | 25 (≈ 44.6 µM) | 25 (≈ 44.6 µM) | 12.5 (≈ 22.3 µM) | 12.5 (≈ 22.3 µM) | 12.5 (≈ 22.3 µM) | 12.5 (≈ 22.3 µM) | 3.13 (≈ 5.58 µM) | 50 (≈ 89.2 µM) | 3.13 (≈ 5.58 µM) | 0.78 (≈ 1.39 µM) | 25 (≈ 44.6 µM) | 3.13 (≈ 5.58 µM) | 25 (≈ 44.6 µM) | 1.56 (≈ 2.78 µM) | MIC PA + (P. aeruginosa PA01): 12.5 µg/mL; MIC (P. aeruginosa PA01; PA01, read-out: MIC PA −): 25 µg/mL (≈ 44.6 µM); MIC ECΔtolC MH+BP/CCCP ([1]; {}): 1.56 µg/mL (≈ 2.78 µM); MIC ECΔtolC MH+CCCP ([1]; {}): 6.25 µg/mL (≈ 11.1 µM); MIC [2]: 12.5 µg/mL (≈ 22.3 µM); MIC ECΔampC + [2]: 6.25 µg/mL |
| CN1CC(O)=C(C(=O)NC(C(=O)NC2C(=O)N3C2SC(C)(C)C3C(=O)O)c2ccccc2)C1=O (centres unmarked) [Compound 2742] | 6.25 (≈ 12.8 µM) | 1.56 (≈ 3.19 µM) | 12.5 (≈ 25.6 µM) | 25 | 100 (≈ 205 µM) | 6.25 (≈ 12.8 µM) | 25 (≈ 51.2 µM) | 25 (≈ 51.2 µM) | 12.5 (≈ 25.6 µM) | 12.5 (≈ 25.6 µM) | 12.5 (≈ 25.6 µM) | 12.5 (≈ 25.6 µM) | 6.25 (≈ 12.8 µM) | 100 (≈ 205 µM) | 3.13 (≈ 6.41 µM) | 1.56 (≈ 3.19 µM) | 100 (≈ 205 µM) | 6.25 (≈ 12.8 µM) | 25 (≈ 51.2 µM) | 1.56 (≈ 3.19 µM) | MIC PA + (P. aeruginosa PA01): 12.5 µg/mL; MIC (P. aeruginosa PA01; PA01, read-out: MIC PA −): 25 µg/mL (≈ 51.2 µM); MIC ECΔtolC MH+BP/CCCP ([1]; {}): 1.56 µg/mL (≈ 3.19 µM); MIC ECΔtolC MH+CCCP ([1]; {}): 6.25 µg/mL (≈ 12.8 µM); MIC [2]: 25 µg/mL (≈ 51.2 µM); MIC ECΔampC + [2]: 12.5 µg/mL |
| CC1(C)SC2C(NC(=O)C(NC(=O)C3=C(O)CNC3=O)c3ccccc3)C(=O)N2C1C(=O)O (centres unmarked) [Compound 2743] | 3.13 (≈ 6.6 µM) | < 0.2 | 12.5 (≈ 26.3 µM) | 12.5 | 200 (≈ 422 µM) | 3.13 (≈ 6.6 µM) | 25 (≈ 52.7 µM) | 25 (≈ 52.7 µM) | 12.5 (≈ 26.3 µM) | 6.25 (≈ 13.2 µM) | 12.5 (≈ 26.3 µM) | 12.5 (≈ 26.3 µM) | 6.25 (≈ 13.2 µM) | 100 (≈ 211 µM) | 0.78 (≈ 1.64 µM) | < 0.2 | 25 (≈ 52.7 µM) | 0.78 (≈ 1.64 µM) | 12.5 (≈ 26.3 µM) | 0.78 (≈ 1.64 µM) | MIC PA + (P. aeruginosa PA01): 12.5 µg/mL; MIC (P. aeruginosa PA01; PA01, read-out: MIC PA −): 25 µg/mL (≈ 52.7 µM); MIC ECΔtolC MH+BP/CCCP ([1]; {}): 1.56 µg/mL (≈ 3.29 µM); MIC ECΔtolC MH+CCCP ([1]; {}): 3.13 µg/mL (≈ 6.6 µM); MIC [2]: 12.5 µg/mL (≈ 26.3 µM); MIC ECΔampC + [2]: 6.25 µg/mL |
| CC(C)C1NC(=O)C(C(=O)NC(C(=O)NC2C(=O)N3C2SC(C)(C)C3C(=O)O)c2ccccc2)=C1O (centres unmarked) [Compound 2744] | 12.5 (≈ 24.2 µM) | 0.78 (≈ 1.51 µM) | 25 (≈ 48.4 µM) | 25 | 100 (≈ 194 µM) | 25 (≈ 48.4 µM) | 25 (≈ 48.4 µM) | 25 (≈ 48.4 µM) | 50 (≈ 96.8 µM) | 12.5 (≈ 24.2 µM) | 3.13 (≈ 6.06 µM) | 3.13 (≈ 6.06 µM) | 3.13 (≈ 6.06 µM) | 12.5 (≈ 24.2 µM) | 3.13 (≈ 6.06 µM) | 0.39 (≈ 0.755 µM) | 25 (≈ 48.4 µM) | 6.25 (≈ 12.1 µM) | 12.5 (≈ 24.2 µM) | 1.56 (≈ 3.02 µM) | MIC PA + (P. aeruginosa PA01): 25 µg/mL; MIC (P. aeruginosa PA01; PA01, read-out: MIC PA −): 25 µg/mL (≈ 48.4 µM); MIC ECΔtolC MH+BP/CCCP ([1]; {}): 0.78 µg/mL (≈ 1.51 µM); MIC ECΔtolC MH+CCCP ([1]; {}): 1.56 µg/mL (≈ 3.02 µM); MIC ECΔampC + [2]: 12.5 µg/mL |
| CC1(C)S[C@@H]2[C@H](NC(=O)C(C(=O)O)c3ccccc3)C(=O)N2[C@H]1C(=O)O (some centres unmarked) [carbenicillin, reference compound] | 1.56 (≈ 4.12 µM) | < 0.2 | 0.78 (≈ 2.06 µM) | – | 100 (≈ 264 µM) | 1.56 (≈ 4.12 µM) | 100 (≈ 264 µM) | 200 (≈ 529 µM) | 50 (≈ 132 µM) | 25 (≈ 66.1 µM) | 0.09 (≈ 0.238 µM) | 1.56 (≈ 4.12 µM) | 0.56 (≈ 1.48 µM) | 100 (≈ 264 µM) | < 0.2 | < 0.2 | 6.25 (≈ 16.5 µM) | < 0.2 | 3.13 (≈ 8.27 µM) | < 0.2 | MIC ECΔtolC MH+CCCP [1, 4]: 0.78 µg/mL (≈ 2.06 µM) |
